In data set [1] the test system is Rattus norvegicus. Briefly: Hypotensive activity in iv dosed anesthetized normotensive Wistar rat assessed as maximal decrease in mean arterial pressure. It counts as functional, Artery. As to conditions: for ED30: Rattus norvegicus, Wistar, Artery, iv. An outline of the steps:
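Male Wistar rats (190-220 g) anaesthetised with pentobarbitone sodium 75 mg/kg ip, kept at 37 ± 1 °C, ventilated and heparinised. Carotid arterial pressure recorded; animals outside 100–150 mmHg after ~20 min equilibration discarded. Graded iv doses in saline, with randomised agents and doses and one rat per experiment. Log-dose–response curves of maximal fall in mean pressure gave the dose (μmol/kg) for a 30% decrease (ED30).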

A short description of data set [2]: Apparent partition coefficient, log P in octanol and 0.1 M phosphate buffer at pH 7.4. Type of data set: physicochemical. As to conditions: octanol/0.1 M phosphate buffer.
Data set [3] has as its system Rattus norvegicus. Briefly: Hypotensive activity in iv dosed anesthetized normotensive Wistar rat assessed as maximal decrease in mean arterial pressure measured per gram of brain tissue. It counts as functional, Artery.
The test system of data set [4] is Rattus norvegicus. Nature of the data set: Hypotensive activity in iv dosed anesthetized normotensive Wistar rat assessed as 30% decrease in mean arterial pressure. As to conditions: Artery.

Regarding `Cl.Fc1cccc(Cl)c1N=C1NCCN1`, the “log(1/ED30)” value is 1.47 with Rattus norvegicus [1] and 1.13 in the data set on Rattus norvegicus [3]. Besides, the ED30 with Rattus norvegicus [1] amounted to 0.0125 mg/kg. In data set [2], the logD was 0.52.
`Cl.Clc1ccccc1N=C1NCCN1`: the “log(1/ED30)” value in the data set on Rattus norvegicus [1] was 0.15; in the data set on Rattus norvegicus [3], 0.67. Further, the ED30 in the data set on Rattus norvegicus [1] turned out to be 0.17 mg/kg. In data set [2], the logD is -0.67.
On to `Cl.Clc1cc(Cl)c(N=C2NCCN2)c(Cl)c1`, for which the ED30 in the data set with Rattus norvegicus [1] stood at 0.021 mg/kg.
In the case of `Cc1cc(Cl)c(N=C2NCCN2)c(Cl)c1.Cl`, in the data set on Rattus norvegicus [1], the “log(1/ED30)” value came out at 1.22 and the ED30 came out at 0.021 mg/kg. Further, the logD in data set [2] is 0.73. The “log(1/ED30)” value in the data set on Rattus norvegicus [3] is recorded as 0.87.
For the compound `Cl.Clc1ccc(Cl)c(N=C2NCCN2)c1`, in the data set on Rattus norvegicus [1], the “log(1/ED30)” value is 0.32 and the ED30 was determined as 0.15 mg/kg. Besides, the logD in data set [2] was determined as 0.65. In addition, the “log(1/ED30)” value in the data set on Rattus norvegicus [3] was 0.03.
For the compound `Cl.Clc1cccc(Br)c1N=C1NCCN1`, the “log(1/ED30)” value in the data set with Rattus norvegicus [1] was found to be 2.22; in the data set on Rattus norvegicus [3] it was 1.72. In data set [2], the logD worked out at 0.87. Further, in the data set with Rattus norvegicus [4], the ED30 was found to be 0.0029 mg/kg.
Consider `Cc1cc(C)c(N=C2NCCN2)c(Cl)c1.Cl`, for which the “log(1/ED30)” value was 0.52 in the data set on Rattus norvegicus [1] and 0.83 in the data set on Rattus norvegicus [3]. For the same compound, the ED30 in the data set with Rattus norvegicus [1] was found to be 0.08 mg/kg. The logD in data set [2] was -0.36.
The corresponding values for `COc1cc(Cl)c(N=C2NCCN2)c(Cl)c1.Cl` are -0.78, -0.82, 2 mg/kg and 0.15.
On to `Cc1cccc(C)c1N=C1NCCN1.Cl`, for which the “log(1/ED30)” value with Rattus norvegicus [1] is reported as 0.85; in the data set on Rattus norvegicus [3], 2.14. For the same compound, the ED30 in the data set with Rattus norvegicus [1] turned out to be 0.032 mg/kg. The logD in data set [2] is -1.54.
Take `Cc1cc(Cl)cc(C)c1N=C1NCCN1.Cl`: the “log(1/ED30)” value in the data set on Rattus norvegicus [1] was found to be 0.04; in the data set with Rattus norvegicus [3], 0.54. In addition, in the data set on Rattus norvegicus [1], the ED30 was 0.24 mg/kg. Besides, the logD in data set [2] is -0.62.
The corresponding values for `Cc1cc(Cl)cc(Cl)c1N=C1NCCN1.Cl` are 0.57, 0.4, 0.079 mg/kg and 0.47.
With `Cl.Clc1cccc(N=C2NCCN2)c1Cl`, the entries for the “log(1/ED30)” value in the data set on Rattus norvegicus [1] and with Rattus norvegicus [3] were 1.37 and 1.13, respectively. The ED30 with Rattus norvegicus [1] was 0.013 mg/kg. Also, the logD in data set [2] worked out at 0.57.
In the same order, the values of `Cl.O=[N+]([O-])c1cc(Cl)c(N=C2NCCN2)c(Cl)c1` are -0.34, -1.68, 4.5 mg/kg and 1.92.
`Cl.Clc1cc(Br)cc(Cl)c1N=C1NCCN1`: in the data set with Rattus norvegicus [1], the “log(1/ED30)” value turned out to be 1.03 and the ED30 amounted to 0.06 mg/kg. Moreover, the logD in data set [2] came out at 1.97.
Take `Cc1cc(Br)cc(C)c1N=C1NCCN1.Cl`: in the data set with Rattus norvegicus [1], the “log(1/ED30)” value is given as -0.36 and the ED30 is 0.7 mg/kg. For the same compound, in data set [2], the logD was -0.28. In addition, the “log(1/ED30)” value in the data set with Rattus norvegicus [3] was -0.1.
In the same order, the values of `Cc1cc(C)c(N=C2NCCN2)c(C)c1.Cl` are -0.07, 0.28 mg/kg, -1.28 and 0.98.
In the same order, the values of `Cl.c1ccc(NC2=NCCN2)cc1` are -2.1, 25 mg/kg, -1.92 and -0.42.
The corresponding values for `Cl.Clc1ccc(N=C2NCCN2)c(Cl)c1` are 0.68, 0.061 mg/kg, 0.29 and 0.58.
Turning to `Cc1ccc(N=C2NCCN2)c(Cl)c1.Cl`, in the data set with Rattus norvegicus [1], the “log(1/ED30)” value came out at 0.68 and the ED30 turned out to be 0.053 mg/kg. Also, in data set [2], the logD is -0.48. Moreover, the “log(1/ED30)” value in the data set with Rattus norvegicus [3] turned out to be 1.07.
`Cl.Clc1cccc(Cl)c1NC1=NCCN1` [CLONIDINE HYDROCHLORIDE]: the results for the “log(1/ED30)” value in the data set with Rattus norvegicus [1] and in the data set on Rattus norvegicus [3] were 2.14 and 1.78, respectively. Also, the ED30 in the data set on Rattus norvegicus [4] was 0.0027 mg/kg.
As for `Cc1cccc(Cl)c1N=C1NCCN1.Cl`, the “log(1/ED30)” value in the data set with Rattus norvegicus [1] turned out to be 1.12; with Rattus norvegicus [3] it was 1.57. For the same compound, in the data set with Rattus norvegicus [1], the ED30 came to 0.019 mg/kg. Moreover, the logD in data set [2] is -0.57.
Take `Brc1cccc(Br)c1N=C1NCCN1.Cl`: in the data set with Rattus norvegicus [1], the “log(1/ED30)” value was found to be 2.04 and the ED30 was 0.0055 mg/kg. Besides, the logD in data set [2] stood at 1.21. For the same compound, the “log(1/ED30)” value in the data set on Rattus norvegicus [3] was 1.4.
For `Cc1cc(Cl)ccc1N=C1NCCN1.Cl`, in the data set with Rattus norvegicus [1], the “log(1/ED30)” value is given as -0.05 and the ED30 stood at 0.275 mg/kg. The logD in data set [2] was -1.06. The “log(1/ED30)” value with Rattus norvegicus [3] is reported as 0.8.
The corresponding values for `Cl.Fc1cccc(F)c1N=C1NCCN1` are -0.29, 0.6 mg/kg, -0.16 and -0.22.
The corresponding values for `Cc1ccccc1N=C1NCCN1.Cl` are -0.67, 0.99 mg/kg, -1.82 and 0.91.
In the same order, the values of `Cc1ccc(N=C2NCCN2)c(C)c1.Cl` are -0.56, 0.81 mg/kg, -1.66 and 0.86.
For `Brc1cc(Br)c(N=C2NCCN2)c(Br)c1.Cl`, the “log(1/ED30)” value with Rattus norvegicus [1] is reported as 0.28; in the data set on Rattus norvegicus [3] it was -0.65. In addition, the ED30 with Rattus norvegicus [1] was 0.58 mg/kg. For the same compound, in data set [2], the logD was determined as 2.24.

These data come from ChEMBL document CHEMBL3272166, “Quantitative structure-activity relationships in centrally acting imidazolidines structurally related to clonidine” (J Med Chem, 1977).
